The results in this text go back to ChEMBL document CHEMBL1777725, “New class of potent antitumor acylhydrazone derivatives containing furan” (Eur J Med Chem, 2010).

Assay [1] deals with HL-60. The assay can be described thus: Growth inhibition of human HL60 cells at 10 uM after 48 hrs by MTT assay. The assay is classed as functional. The settings on record: HL-60, 48 h, read-out: GI. Summed up: (§1)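 Exponentially growing cells at 1–2.5 ×10⁴ cells/mL, in humidified 5% CO₂, were seeded into 96-well plates. After 24 h, medium containing compound at various concentrations was added, and cells were incubated 48 h. Controls received RPMI-1640 medium only. Viable cell number was read by MTT at 570 nm for HL-60, and by SRB at 540 nm for Bel-7402, BGC-823 and KB.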
On the technique in general: Tetrazolium assays rely on reduction of a dye to a coloured formazan, in cell work by metabolically active cells.

The subject of assay [2] is BGC-823. The assay can be described thus: Growth inhibition of human BGC823 cells at 10 uM after 48 hrs by SRB assay. The assay is classed as functional. The settings on record: BGC-823, 48 h, read-out: GI. Summed up:
as §1
A general note: The SRB assay estimates cell density from bound dye.

Assay [3] concerns Bel-7402. The assay can be described thus: Growth inhibition of human Bel7402 cells at 10 uM after 48 hrs by SRB assay. The settings on record: Bel-7402, 48 h, read-out: GI. The format is functional. Summed up:
as §1

In assay [4] the test system is KB. The assay can be described thus: Growth inhibition of human KB cells at 10 uM after 48 hrs by SRB assay. The format is functional. To be noted: read-out: GI. The procedure, abridged:
as §1

The subject of assay [5] is BGC-823. The assay can be described thus: Antitumor activity against human BGC823 cells after 48 hrs by SRB assay. The assay is classed as functional, cell-based. The settings on record: BGC-823, 48 h. Summed up: as §1
In assay [6] the test system is Bel-7402. The assay can be described thus: Antitumor activity against human Bel7402 cells after 48 hrs by SRB assay. The format is functional, cell-based. The settings on record: Bel-7402, 48 h. The procedure, abridged: as §1
Assay [7] has as its system KB. The assay can be described thus: Antitumor activity against human KB cells after 48 hrs by SRB assay. The assay is classed as functional, cell-based. The procedure, abridged:
as §1

Consider `COc1ccccc1C(=O)N/N=C/c1ccc(-c2ccc(F)cc2F)o1`, for which the inhibition of growth at 10 µM in assay [1] was determined as 7.77%; in assay [2], 35.9%; in assay [3], 1.69%; in assay [4], 10.1%.

In the case of `O=C(N/N=C/c1ccc(-c2ccccc2F)o1)c1ccc(Cl)cc1`, the inhibition of growth at 10 µM in assay [1] turned out to be 6.13%; in assay [2] it was 31.5%; in assay [3] it was 2.96%; in assay [4], 4.62%.

Regarding `O=C(N/N=C/c1ccc(-c2ccc(F)cc2)o1)c1ccccc1O`, the inhibition of growth at 10 µM in assay [1] is -2.08%; in assay [2], 71.5%; in assay [3], 81.6%; in assay [4], 84.6%. Moreover, the IC50 (commonly the concentration that inhibits the measured activity by half) in assay [5] turned out to be 9.5 µM; in assay [6] it was 15.2 µM; in assay [7], 39 µM.

As to `O=C(N/N=C/c1ccc(-c2ccc(Cl)cc2)o1)c1ccccc1`, the inhibition of growth at 10 µM in assay [1] was 15.1%; in assay [2], 19.4%; in assay [3] it was -7.17%; in assay [4] it was 3.2%.

On to `O=C(N/N=C/c1ccc(-c2ccc(F)cc2F)o1)c1ccccc1O`, for which the inhibition of growth at 10 µM is -9.5% in assay [1], 68.4% in assay [2], 63.4% in assay [3] and 61.8% in assay [4]. Moreover, the values for the half-inhibitory concentration (IC50) in assay [5], in assay [6] and in assay [7] were 46.6 µM, 19.3 µM and 55.3 µM, respectively.

As to `Cc1cccc(C(=O)N/N=C/c2ccc(-c3ccccc3[N+](=O)[O-])o2)c1`, the inhibition of growth at 10 µM in assay [1] came to 6.25%; in assay [2] it was 36.1%; in assay [3], 5.67%; in assay [4], 5.9%.

On to `O=C(N/N=C/c1ccc(-c2cccc(F)c2)o1)c1ccc(Br)cc1`, for which the inhibition of growth at 10 µM worked out at 25.9% in assay [1], 46.7% in assay [2], 28.2% in assay [3] and 26% in assay [4].

With `COc1ccccc1/C=N/NC(=O)c1ccc(-c2ccc(F)cc2F)o1`, the inhibition of growth at 10 µM is 27.4% in assay [1], 66.8% in assay [2], 53.1% in assay [3] and 59.5% in assay [4]. Also, the IC50 was 81.6 µM in assay [5], 24.6 µM in assay [6] and more than 40 µM in assay [7].

As for `O=C(N/N=C/c1ccc(Cl)cc1)c1ccc(-c2ccccc2F)o1`, the inhibition of growth at 10 µM in assay [1] is 6.49%; in assay [2] it was 32.6%; in assay [3] it was 16.9%; in assay [4], 11.3%.

On to `O=C(N/N=C/c1ccccc1O)c1ccc(-c2ccc(F)cc2)o1`, for which the inhibition of growth at 10 µM was found to be 13.1% in assay [1], 74% in assay [2], 40% in assay [3] and 53.9% in assay [4]. The results for the IC50 in assay [5], in assay [6] and in assay [7] were 180 µM, 50.3 µM and more than 40 µM, respectively.

With `O=C(N/N=C/c1ccccc1)c1ccc(-c2ccc(Cl)cc2)o1`, the inhibition of growth at 10 µM in assay [1] is 25.8%; in assay [2], 33.7%; in assay [3] it was 2.28%; in assay [4], 17%.

In the case of `O=C(N/N=C/c1ccccc1O)c1ccc(-c2ccc(F)cc2F)o1`, the inhibition of growth at 10 µM in assay [1] was 43.1%; in assay [2], 79.1%; in assay [3], 91.8%; in assay [4], 75.2%. The concentration for half-maximal inhibition (IC50) in assay [5] is 9.6 µM; in assay [6] it was 8.3 µM; in assay [7] it was more than 40 µM.

For the compound `Cc1cccc(/C=N/NC(=O)c2ccc(-c3ccccc3[N+](=O)[O-])o2)c1`, the inhibition of growth at 10 µM in assay [1] came to 9.54%; in assay [2], 31.4%; in assay [3], 6.66%; in assay [4], 10.3%.

For the compound `O=C(N/N=C/c1ccccc1Cl)c1ccc(-c2ccc(F)cc2)o1`, the inhibition of growth at 10 µM in assay [1] was -3.22%; in assay [2] it was 32%; in assay [3] it was 4.81%; in assay [4] it was 19.3%.

As to `O=C(N/N=C/c1ccc(O)cc1)c1ccc(-c2ccc(F)cc2)o1`, the inhibition of growth at 10 µM in assay [1] was 1.07%; in assay [2], 46.3%; in assay [3], 10.6%; in assay [4], 11%.

For the compound `O=C(N/N=C/c1cccc(Br)c1)c1ccc(-c2ccccc2F)o1`, the inhibition of growth at 10 µM amounted to 27.6% in assay [1], 43.6% in assay [2], 12.5% in assay [3] and 26.5% in assay [4].

On to `COc1cccc2c1C(=O)c1c(O)c3c(c(O)c1C2=O)C[C@@](O)(C(=O)CO)C[C@@H]3O[C@H]1C[C@H](N)[C@H](O)[C@H](C)O1` [DOXORUBICIN], for which the IC50 in assay [5] came out at 4.8 µM; in assay [6], 5 µM; in assay [7], 5.8 µM.
